Screening results deposited in PubChem BioAssay by several laboratories.
RAM inhibit – inhibitors of the yeast RAM network, primary screen, dse1pr::URA3 reporter, 5-FOA selection | S. cerevisiae dse1pr::URA3 reporter, 5-FOA growth OD615, 2 d; analog-sensitive cbk1-as2 kinase mutant strain | inhibition, % at 50 µM | hit rate 1.8% among 190,000;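 active = inhibition above a set limit, 3 SD over mean compound inhibition, cut at about 8.4% in these data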;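 also: 0% = DMSO-only wells with no growth and 100% = 10 µM 1-NA-PP1 full growth; inhibition rescues growth on 5-FOA so higher OD means more RAM inhibition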
Insulin prom inh – inhibitors of insulin promoter-driven GFP, primary screen, imaging, TRM-6 cells, eGFP reporter, cell count; hit rate 0.9% among 130,000; AID 1273, 2008; inhibition, % at 2 µM; reporter expression induced with tamoxifen;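 active = inhibition above the mean plus 3 SD, with well images judged a real hit on visual review, cut at about 60% in these data, passing the limit was not always enough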
Yeast life ext – compounds extending yeast replicative lifespan, primary screen, S. cerevisiae, OD615; inhibition of the nicotinamide effect, % at 10 µM; hit rate 0.68% among 130,000; S. cerevisiae growth with nicotinamide; deaD strain in restrictive glucose medium;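 active = inhibition above a set limit, placed 3 SD over the median of all compounds, cut at about 26% in these data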;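 also: 0% = nicotinamide-treated wells and 100% = cells grown without nicotinamide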
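Assay system: DeaD-strain S. cerevisiae. Medium: CSMM-D glucose medium, restrictive. Reagent: nicotinamide, 1.5 mM, co-present with compound. Compound: 10 µM single point, 0.25% DMSO. Schedule: culture preincubation 4 h, compound exposure 48 h, both 30 °C. Detection: absorbance at 615 nm.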
BB579 growth dn – growth inhibitors of yeast BB579 in restrictive medium, primary screen, yeast lifespan-shortening project, S. cerevisiae; OD615, 48 h; inhibition, % at 10 µM; hit rate 0.51% among 140,000; AID 804, 2007;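 active = inhibition above a set limit, 3 SD over the mean compound inhibition, cut at about 44% in these data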
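System: DeaD yeast strain BB579; buffer or medium: CSMM-D dextrose restrictive medium; technique: OD at 615 nm; schedule: 4 h cell preincubation, 48 h compound exposure, 30 °C humidified; doses: single 10 µM dose; controls: amphotericin B 10 µg/mL, positive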
HMGR II inh – inhibitors of E. faecalis class II HMGR, primary screen, biochemical, Enterococcus faecalis. hit rate 0.41% among 190,000. inhibition, % at 10 µM. HMG-CoA reductase (Enterococcus faecalis, mvaE). purified E. faecalis HMGR, NADPH absorbance 340 nm kinetic;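 active = inhibition above a set limit, the median over all tested compounds plus 3 SD, cut at about 9.5% in these data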;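 also: enzyme runs in reverse so mevalonate oxidation gives rising NADPH absorbance; 0% = complete reaction with DMSO and 100% = background rate lacking mevalonate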
* marks the source's active call; other numbers are inactive results; . = no result shown. Rows were chosen to be rich in hits. Some 3.7% of all compounds tested hit in one or more screens of this group.

SMILES	RAM inhibit	Insulin prom inh	Yeast life ext	BB579 growth dn	HMGR II inh
OC1CCN(c2cc(-c3ccccc3)nc3cc(-c4ccc(F)cc4)nn23)CC1	9.6*	.	.	.	0.9
COCCn1c(SCC(=O)Nc2ccc(C)cc2)nc2c(oc3ccccc32)c1=O	2.3	19.4	85.4*	-36.1	-5.5
COc1ccc(C2C3C(C)=NN=C3CC(C)(O)C2C(C)=O)cc1 (stereo not given)	5.1	13.3	0.2	-2.1	-5.3
CCCCN1C(=O)/C(=C/C=C2\Oc3ccccc3N2CC)SC1=S	5.8	.	.	.	-3.2
CCCN1Cc2cccc(C(=O)NC3CCCC3)c2C1=O	-0.3	93.8*	-12.6	-5.5	-2.2
COc1ccc(OCC(O)Cn2cnc(-c3ccc(Br)cc3)c2)cc1 (stereo not given)	4.5	12.5	.	-25.0	-2.6
CCOC(=O)c1cnc2c(C(=O)OC)cccc2c1NCc1ccco1	1.4	50.0	-1.8	-22.6	-1.2
O=C(CSc1nc(-c2ccccc2)cs1)NCCN1C(=O)CSC1=O	1.2	.	.	.	-4.8
CC(C)CC(O)(CC(C)C)C(=O)NNc1ccccc1	0.5	-94.4	.	-11.5	15.4*
CCCCn1c(CN2CCN(c3cccc(Cl)c3)CC2)nc2c1c(=O)[nH]c(=O)n2C	2.2	-43.8	.	-31.8	9.8*
COc1ccc(-n2c(SCC(N)=O)nnc2-c2ccc(NS(=O)(=O)c3ccc(C)cc3)cc2)cc1	4.9	-1.8	-4.5	-13.8	-1.7
CCN1C(=O)c2cccc3c(NC(=O)c4cccc(N5C(=O)CCC5=O)c4)ccc1c23	9.3*	.	-2.6	-48.4	7.6
Cc1ccc(-c2cc3ccccc3nc2N2CCCC2)cc1	-0.5	28.1	-8.5	-28.6	5.9
COc1ccc(-c2csc(C)n2)cc1	0.7	66.7	.	-9.8	9.8*
CN1C(=O)c2oc3ccccc3c(=O)c2C1c1ccccn1 (stereo not given)	0.0	21.6	31.2*	-4.6	-1.1
Cc1ccc2nc(Cl)c(/C=N/Nc3nc(C)cc(C)n3)c(=O)n2c1	1.7	-25.0	10.1	8.1	-5.8
CCOC(=O)c1c(C)[nH]c(N=Nc2ccc(C)cc2C)c1C	5.9	5.7	-12.7	-13.0	-0.2
C=C(C)C1CC=C(C)/C(=N\NC(=O)CNc2cccc3ccccc23)C1 (stereo not given)	0.9	.	2.4	-0.4	-2.4
Cc1ccc(Oc2nc(-c3cccnc3)nc3ccccc23)c([N+](=O)[O-])n1	3.2	22.2	.	.	0.3
O=[N+]([O-])c1ccccc1S(=O)(=O)N1CCN(Cc2ccsc2)CC1	1.4	.	.	.	-0.3
CCOC(=O)N1CCN(C(=O)CSc2ccc(-c3cccnc3)nn2)CC1	0.5	66.7	.	.	10.3*
CC(=O)NC1(C(F)(F)F)N=C(c2ccccc2)NC1=O (stereo not given)	1.7	.	0.5	0.6	-1.6
CCCCN(CC)S(=O)(=O)c1ccc(C(=O)Nc2nnc(-c3cccs3)o2)cc1	8.6*	.	-12.4	-45.3	-1.6
Cc1ccc2c(c1)c(Sc1ccccc1)c(CC(=O)O)n2C	6.4	63.0	27.1*	-47.5	-0.2
Cc1cc(C(=O)CN2C(=O)NC(C)(CC(C)C)C2=O)c(C)n1-c1ccc2c(c1)OCO2 (stereo not given)	1.1	.	64.5*	-20.6	-7.1
SMILES	RAM inhibit	Insulin prom inh	Yeast life ext	BB579 growth dn	HMGR II inh
CC(C)CC(NC(N)=O)C(=O)NCCc1ccc(Cl)cc1 (stereo not given)	1.6	-42.9	.	.	1.4
CCN(CC)c1nc(OCCNC(=O)Nc2ccccc2)nc(N(CC)CC)n1	2.0	71.4*	-12.2	-9.0	-6.7
CCOC(=O)c1c(CSC(=N)N)n(-c2ccc(C)cc2)c2cc(Br)c(OC(C)=O)cc12	11.0*	67.6	-8.1	-93.1	-4.4
COC(=O)c1cc(=O)n(Cc2ccc3c(c2)OCO3)c(=Nc2ccc(F)c(Cl)c2)s1	3.1	.	-8.1	6.4	2.1
CCC1CCCCN1S(=O)(=O)c1ccc(NC(=O)CSc2ncccc2C(=O)O)cc1 (stereo not given)	3.9	.	-5.1	-24.8	-4.8
COc1ccccc1-n1c(=O)oc2ccc(Cl)cc2c1=O	2.8	13.6	-15.0	53.2*	-4.0
Cc1ccccc1CSCC(=O)Nc1c(C)n(C)n(-c2ccccc2)c1=O	1.1	21.9	1.0	-20.4	-7.2
CCNc1nc(NCC)n2c(SC(C(=O)Nc3cc(Cl)cc(Cl)c3)c3ccccc3)nnc2n1 (stereo not given)	5.3	3.2	3.1	-32.3	-1.9
Cc1ccccc1Nc1nc(CSc2nnnn2-c2ccccc2)cs1	1.9	68.6*	-16.7	-55.2	-2.0
C/C=C/C(=O)OCC(=O)Nc1cc(-c2cc(C)c(C)cc2C)nn1-c1ccccc1	5.9	.	-2.1	-24.7	3.5
Cc1nc(NCCc2ccccc2)c2oc3ccccc3c2n1	2.6	68.8*	-17.1	-76.0	-3.6
COc1ccc(Nc2nc(S(=O)(=O)c3ccc(C)cc3)c(Cl)s2)cc1	5.8	.	-0.9	-9.5	-11.2
Cn1c(CO)cnc1SCc1ccc(F)cc1	2.2	.	.	.	14.6*
O=C(Nc1ccnc(-c2cccnc2)n1)c1cccs1	0.8	.	.	.	-2.5
Cc1cc(C)nc(SCc2cc(=O)c(OC(=O)c3ccc(Br)o3)co2)n1	-0.9	36.7	48.9*	-41.5	-0.5
Cc1ccc(-c2csc3nnc(SCC(=O)NCc4ccc5c(c4)OCO5)n23)cc1	0.8	-16.2	-16.5	-65.4	-2.8
Cc1sc(-n2c(C)cc(/C=C3\SC(=S)NC3=O)c2C)c(C#N)c1C	4.3	.	-9.3	-12.4	11.5*
COc1ccc(S(=O)(=O)N2CC=C(C(=O)Nc3ccc(NC(C)=O)cc3)CC2)cc1	4.2	-11.1	.	.	21.7*
O=C(O)C(=O)/C(=C\c1cccc2ccccc12)c1ccc2ccccc2n1	1.9	10.0	30.0*	-45.7	1.8
Cc1c(CN2CCC(CO)(CC3CCCCO3)CC2)cnn1C (stereo not given)	0.4	.	.	.	-5.6
CCOc1cc(C(=O)N(C)Cc2cc3ccccc3[nH]c2=O)cc(OCC)c1OCC	8.8*	-15.8	-9.5	-10.4	-1.7
Cc1nn(C2CCS(=O)(=O)C2)c(Cl)c1/C=C/C(=O)OCC(=O)Nc1ccccc1OC(F)F (stereo not given)	1.0	65.7*	0.5	-23.8	-6.9
CNC(=S)N/N=C1\CC(c2ccccc2)Oc2ccccc21 (stereo not given)	6.0	10.5	.	.	-5.5
CCOC(=O)N1CCN(C(=O)CSc2ccc(-c3cccc(OC)c3)nn2)CC1	0.5	7.7	.	.	-3.1
Cc1c(NC(=O)CN2C(=O)NC(C)(c3ccccc3)C2=O)c(=O)n(-c2ccccc2)n1C (stereo not given)	0.9	-66.7	-3.8	-28.8	0.5
COc1ccc(/C=N/Nc2nccnc2Cl)cc1	1.5	83.3*	-8.0	-24.6	-4.5
CCOc1cc(/C=C(/C#N)c2nc3ccccc3[nH]2)ccc1OCc1ccc(C(=O)O)o1	9.1*	.	-3.2	-49.2	-1.1
COc1ccc(N=Cc2nc(-c3ccco3)oc2O)cc1	5.8	-32.8	.	-34.9	10.6*
COc1ccc2[nH]c(=O)c(CN(Cc3cccs3)C(=S)Nc3cccc(C)c3)cc2c1	10.2*	29.7	-0.3	6.9	-6.5
